The source made the active and inactive calls. The calls are words filed in the database; no cut-off is given here.
Experiments:
[1] = tested on: HCT-116; assay: Growth inhibition of human HCT116 cells at 10 uM after 72 hrs by SRB assay; format: functional; settings: for inhibition at 10 µM: HCT-116, 72 h
In short: (§1)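 SRB growth assay on HCT-116 or HT-29 cells (RPMI-1640, 10% FBS, 37 °C, 5% CO2). Seeded at 6000 cells/well, attached overnight, exposed in triplicate at 10 μM for 72 h. Cells TCA-fixed, SRB-stained, A515 read. Percent inhibition = [1 − A515 treated/A515 control] × 100; mean of three determinations.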

[2] = tested on: HT-29; assay: Growth inhibition of human HT29 cells at 10 uM after 72 hrs by SRB assay; format: functional; settings: for inhibition at 10 µM: HT-29, 72 h; in short: as §1
[3] = tested on: HT-29; assay: Growth inhibition of human HT29 cells after 72 hrs by SRB assay; format: functional, cell-based; settings: HT-29, 72 h
In short: (§2)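 HCT-116 and HT-29 human colorectal lines (ATCC) grown in RPMI-1640 with 10% FBS, 2 mmol/L glutamine, penicillin/streptomycin, at 37 °C in 5% CO2. Seeded at 6000 cells/well, attached overnight, then treated in triplicate with graded concentrations for 72 h. Cells fixed in 10% TCA, stained with SRB, and A515 read. IC50 obtained by the Logit method; mean of three independent tests.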

[4] = tested on: HCT-116; assay: Growth inhibition of human HCT116 cells after 72 hrs by SRB assay; format: functional, cell-based; settings: HCT-116, 72 h; in short: as §2
[5] = Mean resident time in Sprague-Dawley rat at 10 mg/kg, po; format: ADME, organism-based; design: dose 10 mg/kg, route oral; settings: in vivo
In short: (§3)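 Sprague–Dawley rats given one oral gavage dose of 10 mg/kg suspended in 0.5% CMC-Na. Orbital-sinus blood drawn at 0, 5, 15, 30 min and 1, 2, 4, 6, 8 h; plasma frozen at −70 °C, extracted with EtOAc, and quantified by LC–MS/MS. Cmax and Tpeak read directly from the data; t1/2 = 0.693/k; mean ± SD.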

[6] = Oral bioavailability in Sprague-Dawley rat at 10 mg/kg; format: ADME, organism-based; settings: in vivo
In short: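 Rats received 10 mg/kg oral (0.5% CMC-Na) or 2 mg/kg iv (PEG400:cremophor 100:15). Serial plasma samples, 0–8 h, quantified by LC–MS/MS after EtOAc extraction. F = (AUCoral × Dose_iv)/(AUC_iv × Dose_oral) × 100%.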

[7] = tested on: Mus musculus; assay: Tumor weight in KM mouse at 200 mg/kg, ip after 7 days; format: functional; settings: route intraperitoneal
In short: (§4)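 Sarcoma 180 cells implanted in the axilla of female KM mice (6–8 weeks) on Day 0, randomized on Day 1 (control 20/group, treated 10/group). Treated mice got 200 mg/kg ip once daily for 7 days, suspended in 0.5% CMC. Mice killed 24 h after the last dose; body and tumor weights taken. Inhibition = (control − treated mean tumor weight)/control mean tumor weight × 100%.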

[8] = tested on: Sarcoma-180; assay: Antitumor activity in sarcoma180 cells implanted in KM mouse at 200 mg/kg, ip after 7 days; format: functional; settings: route intraperitoneal; in short: as §4
[9] = Clearance in Sprague-Dawley rat at 2 mg/kg, iv; format: ADME, organism-based; design: dose 2 mg/kg, route intravenous; settings: in vivo
In short: (§5)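 Sprague–Dawley rats acclimatized one week, then given one iv dose of 2 mg/kg in PEG400:cremophor (100:15, v/v). Orbital-sinus blood drawn under light ether at 0, 5, 15, 30 min and 1, 2, 4, 6, 8 h; plasma stored at −70 °C.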

[10] = tested on: Rattus norvegicus; assay: Volume of distribution in Sprague-Dawley rat at 2 mg/kg, iv; format: ADME, organism-based; design: dose 2 mg/kg, route intravenous; settings: in vivo; in short: as §5
[11] = Cmax in Sprague-Dawley rat at 10 mg/kg, po after 15 mins; format: ADME, organism-based; design: dose 10 mg/kg, route oral; settings: in vivo; in short: as §3
[12] = Mean resident time in Sprague-Dawley rat at 2 mg/kg, iv; format: ADME, organism-based; design: dose 2 mg/kg, route intravenous; settings: in vivo; in short: as §5
[13] = tested on: Mus musculus; assay: Increase in body weight in KM mouse at 100 mg/kg, ip; format: functional; settings: route intraperitoneal
[14] = Elimination half life in Sprague-Dawley rat at 10 mg/kg, po; format: ADME, organism-based; design: dose 10 mg/kg, route oral; settings: in vivo; in short: as §3
[15] = tested on: Mus musculus; assay: Tumor weight in KM mouse at 100 mg/kg, ip; format: functional; settings: route intraperitoneal
[16] = tested on: Mus musculus; assay: Increase in body weight in KM mouse at 200 mg/kg, ip after 7 days; format: functional; settings: route intraperitoneal; in short: as §4
[17] = Elimination half life in Sprague-Dawley rat at 2 mg/kg, iv; format: ADME, organism-based; design: dose 2 mg/kg, route intravenous; settings: in vivo; in short: as §5

Row | Compound | inhibition at 10 µM [1] | inhibition at 10 µM [2] | other results
1 | c1ccc(Nc2nc(NCCN3CCOCC3)nc(Nc3ccccc3)n2)cc1 | 30.1% | 23.4% | 
2 | Clc1ccc(Nc2nc(Nc3ccccc3)nc(N3CCOCC3)n2)cc1 | 51.7% | 87.1% | IC50 [3]: 37 µM
3 | OCCNc1nc(Nc2ccccc2)nc(Nc2ccccc2)n1 |  | 33.9% | Activity [1]: inactive
4 | COc1ccc(Nc2nc(Nc3ccc(SC)cc3)nc(N3CCOCC3)n2)cc1OC | 79.2% | 81.4% | 
5 | COc1ccccc1Nc1nc(Nc2ccccc2)nc(N2CCOCC2)n1 | 78.3% | 89.3% | 
6 | COc1ccc(Nc2nc(N3CCOCC3)nc(N3CCOCC3)n2)cc1 | 6.9% | 74.2% | 
7 | NS(=O)(=O)c1ccc(Nc2nc(Nc3ccccc3)nc(N3CCOCC3)n2)cc1 | 96.2% | 80.4% | IC50 [4]: 2 µM
8 | COc1ccc(Nc2nc(Nc3ccccc3)nc(N3CCOCC3)n2)cc1OC | 84.7% | 76.4% | IC50 [4]: 0.92 µM
9 | COc1cccc(Nc2nc(Nc3ccccc3)nc(N3CCOCC3)n2)c1 | 82.6% | 87.4% | IC50 [3]: 39 µM
10 | COc1ccc(Nc2nc(NCc3ccccc3)nc(N3CCOCC3)n2)cc1 | 20.1% | 88.4% | 
11 | Fc1ccc(Nc2nc(Nc3ccccc3)nc(N3CCOCC3)n2)cc1 | 60.1% | 90% | 
12 | Cc1ccc(CNc2nc(Nc3ccccc3)nc(N3CCOCC3)n2)cc1 | 15.7% | 75.3% | 
13 | COc1ccc(Nc2nc(NCCN3CCOCC3)nc(Nc3ccccc3)n2)cc1 |  | 74.6% | Activity [1]: inactive
14 | COc1ccc(Nc2nc(NCCO)nc(Nc3ccccc3)n2)cc1 |  | 13.7% | Activity [1]: inactive
15 | Fc1ccc(Nc2nc(Nc3ccc(OC(F)(F)F)cc3)nc(N3CCOCC3)n2)cc1 | 62% | 85.5% | 
16 | CCOc1ccc(Nc2nc(Nc3ccccc3)nc(N3CCOCC3)n2)cc1 | 64.1% | 87.5% | 
17 | COc1ccc(Nc2nc(Nc3ccc(OC)cc3)nc(N3CCOCC3)n2)cc1 | 53.3% | 80.6% | IC50 [3]: 100 µM
18 | CSc1ccc(Nc2nc(Nc3ccc(C)cc3)nc(N3CCOCC3)n2)cc1 | 71.1% | 54.1% | IC50 [4]: 120 µM
19 | C1CN(c2nc(N3CCOCC3)nc(N3CCOCC3)n2)CCO1 |  |  | Activity [1]: inactive; Activity [2]: inactive

Row | Compound | inhibition at 10 µM [1] | inhibition at 10 µM [2] | other results
20 | COc1ccc(Nc2nc(Nc3ccc(F)cc3)nc(N3CCOCC3)n2)cc1 |  | 82.3% | Activity [1]: inactive
21 | c1ccc(Nc2nc(Nc3ccccc3)nc(N3CCOCC3)n2)cc1 | 81.3% | 85% | IC50 [3]: 31 µM; IC50 [4]: 4.7 µM
22 | NS(=O)(=O)c1ccc(Nc2nc(N3CCOCC3)nc(N3CCOCC3)n2)cc1 |  |  | Activity [1]: inactive; Activity [2]: inactive
23 | COc1ccc(Nc2nc(Nc3ccccc3)nc(N3CCOCC3)n2)cc1 | 81.4% | 100% | MRT [5]: 1.88 h; bioavailability [6]: 30.9%; Activity [7]: 0.89 g; IC50 [3]: 30 µM; Activity [8]: 40.7%; clearance [9]: 22.7 mL/min/kg; Vdss [10]: 2.11 L/kg; Cmax [11]: 1290 ng/mL; MRT [12]: 1.06 h; Activity [13]: 29.3 g; half-life [14]: 1.16 h; IC50 [4]: 0.76 µM; Activity [15]: 1.65 g; Activity [16]: 27.3 g; half-life [17]: 1.09 h
24 | c1ccc(Nc2nc(N3CCOCC3)nc(N3CCOCC3)n2)cc1 | 44.9% | 80.5% | 
25 | c1ccc(CNc2nc(Nc3ccccc3)nc(N3CCOCC3)n2)cc1 | 48.7% | 90.5% | 
26 | OCCN1CCN(c2nc(Nc3ccccc3)nc(Nc3ccccc3)n2)CC1 | 22% | 76.1% | 
27 | COc1ccc(Nc2nc(Nc3ccccc3)nc(N3CCN(CCO)CC3)n2)cc1 | 19% | 77.3% | 
28 | Brc1ccc(Nc2nc(Nc3ccccc3)nc(N3CCOCC3)n2)cc1 | 77.7% | 89.7% | IC50 [3]: 25 µM
29 | NC(=O)c1ccc(Nc2nc(Nc3ccccc3)nc(N3CCOCC3)n2)cc1 | 85.8% | 87.8% | IC50 [3]: 8.1 µM; IC50 [4]: 9.6 µM
30 | c1ccc(CNc2nc(NCc3ccccc3)nc(N3CCOCC3)n2)cc1 |  | 50% | Activity [1]: inactive
31 | COc1ccc(Nc2nc(Nc3ccc(S(N)(=O)=O)cc3)nc(N3CCOCC3)n2)cc1 | 69% | 83.2% | 
32 | FC(F)(F)Oc1ccc(Nc2nc(Nc3ccccc3)nc(N3CCOCC3)n2)cc1 | 63.4% | 87.3% | 
33 | NS(=O)(=O)c1ccc(Nc2nc(NCc3ccccc3)nc(N3CCOCC3)n2)cc1 |  | 68.6% | Activity [1]: inactive
34 | Fc1ccc(Nc2nc(NCc3ccccc3)nc(N3CCOCC3)n2)cc1 | 10.1% | 87.1% | 
35 | COc1ccc(Nc2nc(Nc3ccc(OC)cc3)nc(N3CCN(CCO)CC3)n2)cc1 |  | 49.3% | Activity [1]: inactive
36 | c1ccc(CNc2nc(N3CCOCC3)nc(N3CCOCC3)n2)cc1 |  | 5.2% | Activity [1]: inactive
37 | Fc1ccc(Nc2nc(N3CCOCC3)nc(N3CCOCC3)n2)cc1 |  | 80.2% | Activity [1]: inactive

From ChEMBL document CHEMBL1146333, “Synthesis and antitumor evaluation of a novel series of triaminotriazine derivatives” (Bioorg Med Chem, 2007)
